In ChEMBL document CHEMBL3352511, “Pyrrole-3-carboxamides as potent and selective JAK2 inhibitors” (Bioorg Med Chem, 2014):
Values after ≈ are worked out from the molar mass of the structure shown. Active and inactive are the calls of the source. The calls are words filed in the database; no cut-off is given here.

Tests used:
[1] = Antiproliferative activity against human DERL7 cells after 72 hrs by Cell Titer-Glo assay; format: functional, cell-based; conditions: DERL7, 72 h
[2] = target: Tyrosine-protein kinase JAK2 (Homo sapiens, UniProt O60674, V617F)
Chain of Tyrosine-protein kinase JAK2 (O60674 whole entry V617F): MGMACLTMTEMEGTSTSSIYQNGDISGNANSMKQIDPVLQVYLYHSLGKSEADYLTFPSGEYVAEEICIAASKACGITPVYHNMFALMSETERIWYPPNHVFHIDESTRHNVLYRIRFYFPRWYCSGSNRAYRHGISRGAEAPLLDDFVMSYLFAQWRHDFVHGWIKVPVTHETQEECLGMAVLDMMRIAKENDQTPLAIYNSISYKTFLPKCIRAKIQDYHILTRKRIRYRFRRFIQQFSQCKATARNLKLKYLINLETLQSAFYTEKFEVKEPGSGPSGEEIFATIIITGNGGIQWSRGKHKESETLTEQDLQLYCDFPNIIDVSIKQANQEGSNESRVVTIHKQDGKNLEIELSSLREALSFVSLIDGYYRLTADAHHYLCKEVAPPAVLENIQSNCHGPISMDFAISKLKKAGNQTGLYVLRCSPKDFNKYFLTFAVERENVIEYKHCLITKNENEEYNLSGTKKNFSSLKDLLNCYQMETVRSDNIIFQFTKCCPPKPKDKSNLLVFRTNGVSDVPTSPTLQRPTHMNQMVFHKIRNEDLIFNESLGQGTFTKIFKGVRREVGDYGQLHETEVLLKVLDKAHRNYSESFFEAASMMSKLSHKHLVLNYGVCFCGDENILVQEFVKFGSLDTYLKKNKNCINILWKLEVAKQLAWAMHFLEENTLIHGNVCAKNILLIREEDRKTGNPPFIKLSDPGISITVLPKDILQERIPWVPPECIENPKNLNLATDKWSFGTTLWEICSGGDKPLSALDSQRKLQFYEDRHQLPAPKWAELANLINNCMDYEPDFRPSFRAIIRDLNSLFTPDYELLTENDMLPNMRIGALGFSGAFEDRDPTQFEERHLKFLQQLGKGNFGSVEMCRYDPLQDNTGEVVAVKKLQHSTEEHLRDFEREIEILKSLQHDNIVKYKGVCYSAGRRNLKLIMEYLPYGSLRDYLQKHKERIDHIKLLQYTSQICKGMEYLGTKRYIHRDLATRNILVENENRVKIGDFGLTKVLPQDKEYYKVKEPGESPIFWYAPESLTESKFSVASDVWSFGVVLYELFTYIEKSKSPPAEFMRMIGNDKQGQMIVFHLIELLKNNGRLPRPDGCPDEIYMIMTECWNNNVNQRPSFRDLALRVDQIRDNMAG

[3] = AUC(infinity) in Balb nu/nu mouse at 10 mg/kg, iv; format: ADME, organism-based, Plasma; design: dose 10 mg/kg, route intravenous, time infinity; conditions: Balb nu/nu, plasma
Procedure, shortened: (§1)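 Overnight-fasted male Nu/Nu mice, single intravenous dose in 10% Tween 80 in 5% dextrose, three mice. Saphenous vein blood taken at predose, 0.083, 0.5, 1, 6 and 24 h. Plasma obtained by centrifugation at 10,000g, 3 min, 4 °C, stored at -80 °C, then analysed by LC/MS/MS.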

[4] = target: Dual specificity protein kinase CLK4 (Homo sapiens) (UniProt Q9HAZ1); test: Inhibition of human CLK4 at 0.1 uM
Chain of Dual specificity protein kinase CLK4 (Homo sapiens) (Q9HAZ1 whole entry, looked up): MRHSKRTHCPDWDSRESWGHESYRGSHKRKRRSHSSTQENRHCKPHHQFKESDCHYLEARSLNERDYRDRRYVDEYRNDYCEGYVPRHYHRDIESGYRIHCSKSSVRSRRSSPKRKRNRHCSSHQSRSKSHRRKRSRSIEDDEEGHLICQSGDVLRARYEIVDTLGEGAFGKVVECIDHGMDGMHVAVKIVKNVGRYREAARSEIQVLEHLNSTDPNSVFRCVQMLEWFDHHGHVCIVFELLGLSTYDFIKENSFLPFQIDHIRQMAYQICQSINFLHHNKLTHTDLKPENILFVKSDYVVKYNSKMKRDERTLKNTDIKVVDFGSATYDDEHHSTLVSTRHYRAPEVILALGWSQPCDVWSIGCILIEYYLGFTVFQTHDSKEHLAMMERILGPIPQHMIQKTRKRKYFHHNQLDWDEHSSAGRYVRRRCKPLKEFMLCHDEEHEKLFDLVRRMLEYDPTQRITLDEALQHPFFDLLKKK
Procedure, shortened: (§2)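 KINOMEscan active-site-directed competition binding panel of 442 human kinases, compound tested at 0.1 µM. Primary screen results expressed as % Ctrl, where lower values mean stronger binding.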

SET-2 [5] = test: Effect on total STAT5 level in human SET2 cells at 0.08 to 10 uM after 2 hrs by SDS-PAGE analysis; format: functional, cell-based
Procedure, shortened: (§3)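 SET-2 cells were grown in RPMI 1640 with 10% FBS at 37 °C, 5% CO₂, and exposed to compound or DMSO for 2 h at 37 °C. Cells were washed in cold PBS and lysed in RIPA buffer. Equal lysate amounts went through SDS-PAGE and nitrocellulose transfer, then 5% milk/TBST blocking and overnight 4 °C probing for total STAT3/STAT5 and phospho-STAT, with ECL detection.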

SET-2 [6] = test: Inhibition of STAT5 phosphorylation in human SET2 cells xenografted in SCID mouse assessed as tumor growth inhibition at 30 mg/kg, po as single dose measured at 1 to 3 hrs post treatment; format: functional, organism-based; design: dose 30 mg/kg
Procedure, shortened: (§4)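 SET-2 s.c. xenografts in irradiated female SCID mice were given one oral dose. Tumours were collected at several post-treatment times, 3 animals per time. Tumour lysates were western blotted for P-STAT5 and P-STAT3, with GAPDH as loading control.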

[7] = Antitumor activity against human SET2 cells xenografted in SCID mouse assessed as tumor growth inhibition at 30 mg/kg, po bid for 10 consecutive days; format: functional; conditions: SET-2, read-out: TGI
Procedure, shortened: (§5)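 Female SCID mice, 5–6 weeks old, given 200 Rads whole-body gamma irradiation, then inoculated s.c. with 10^7 SET-2 cells. Dosing by mouth started at 100-200 mm³ tumours; controls received vehicle (0.5% methocel). Seven animals per study.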

[8] = Antitumor activity against human SET2 cells xenografted in SCID mouse assessed as tumor growth inhibition at 15 mg/kg, po bid for 10 consecutive days; format: functional; conditions: SET-2, read-out: TGI; procedure, shortened: as §5
[9] = Cmax in Balb nu/nu mouse at 10 mg/kg, iv; format: ADME, organism-based; design: dose 10 mg/kg, route intravenous; conditions: in vivo; procedure, shortened: as §1
Mus musculus [10] = test: Toxicity in human SET2 cells xenografted SCID mouse assessed as reversible body weight loss at 50 mg/kg, po bid administered as 5 days on 5 days off for 3 cycles; format: organism-based; design: dose 50 mg/kg, route oral; conditions: in vivo, 120 h
Procedure, shortened: (§6)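 SET-2 xenografts (10^7 cells s.c.) in irradiated female SCID mice, seven per study, dosed orally from 100-200 mm³ tumours, with 0.5% methocel vehicle controls. Body weight loss recorded at end of treatment.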

DERL7 = test: Effect on total STAT5 level in IL-2-activated human DERL7 cells at 0.08 to 10 uM after 2 hrs by SDS-PAGE analysis; format: functional, cell-based
Procedure, shortened: (§7)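 DERL-7 cells were kept in RPMI 1640 with 10% FBS and 20 ng/ml human IL-2, then starved 18 h. Compound was applied for 2 h, followed by IL-2 stimulation (20 ng/ml, 15 min, 37 °C). Cold-PBS-washed cells were lysed in RIPA. Lysates were resolved by SDS-PAGE and western blotted for P-STAT5 and total STAT5, with ECL detection.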

SET-2 [11] = test: Inhibition of STAT5 phosphorylation in human SET2 cells xenografted in SCID mouse assessed as tumor growth inhibition at 50 mg/kg, po as single dose measured up to 12 hrs post treatment; format: functional, organism-based; design: dose 50 mg/kg; procedure, shortened: as §4
[12] = AUC(infinity) in Balb nu/nu mouse at 10 mg/kg, po; format: ADME, organism-based; design: time infinity, dose 10 mg/kg, route oral; conditions: plasma
Procedure, shortened: (§8)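 Overnight-fasted male Nu/Nu mice, single oral dose in 0.5% methocel, three mice. Saphenous vein blood taken at predose, 0.083, 0.5, 1, 6 and 24 h. Plasma obtained by centrifugation at 10,000g, 3 min, 4 °C, stored at -80 °C, then analysed by LC/MS/MS.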

[13] = target: Dual specificity protein kinase CLK2 (Homo sapiens) (UniProt P49760); test: Inhibition of human CLK2 at 0.1 uM; procedure, shortened: as §2
Chain of Dual specificity protein kinase CLK2 (Homo sapiens) (P49760 whole entry, looked up): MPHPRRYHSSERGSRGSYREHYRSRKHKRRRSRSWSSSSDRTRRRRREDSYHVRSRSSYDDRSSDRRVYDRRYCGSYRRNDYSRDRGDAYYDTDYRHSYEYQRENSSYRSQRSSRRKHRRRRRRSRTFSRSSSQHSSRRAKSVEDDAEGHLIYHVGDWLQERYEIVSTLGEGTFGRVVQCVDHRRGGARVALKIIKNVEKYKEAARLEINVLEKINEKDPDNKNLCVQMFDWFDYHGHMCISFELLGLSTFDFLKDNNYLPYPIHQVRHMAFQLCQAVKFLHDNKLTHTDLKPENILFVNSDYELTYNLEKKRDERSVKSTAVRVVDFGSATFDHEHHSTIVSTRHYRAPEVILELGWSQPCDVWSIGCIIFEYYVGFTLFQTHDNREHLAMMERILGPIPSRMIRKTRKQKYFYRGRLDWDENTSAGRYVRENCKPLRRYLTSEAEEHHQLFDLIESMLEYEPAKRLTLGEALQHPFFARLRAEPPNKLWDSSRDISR

[14] = Clearance in Balb nu/nu mouse at 10 mg/kg, iv; format: ADME, organism-based; design: dose 10 mg/kg, route intravenous; conditions: in vivo; procedure, shortened: as §1
Mus musculus [15] = test: Toxicity in human SET2 cells xenografted SCID mouse assessed as reversible body weight loss at 15 mg/kg, po bid for 10 consecutive days; format: organism-based; design: dose 15 mg/kg, route oral; conditions: in vivo; procedure, shortened: as §6
[16] = Antitumor activity against human SET2 cells xenografted in SCID mouse assessed as tumor growth inhibition at 50 mg/kg, po bid administered as 5 days on 5 days off for 3 cycles; format: functional; conditions: SET-2, 120 h, read-out: TGI; procedure, shortened: as §5
[17] = Solubility of the compound in buffer at pH7; format: physicochemical; conditions: pH 7
A2780 = test: Antiproliferative activity against human A2780 cells after 72 hrs by Cell Titer-Glo assay; format: functional, cell-based; conditions: A2780, 72 h
[18] = target: Dual specificity tyrosine-phosphorylation-regulated kinase 1A (Homo sapiens) (UniProt Q13627); test: Inhibition of human DYRK1A at 0.1 uM; procedure, shortened: as §2
[19] = Half life in Balb nu/nu mouse at 10 mg/kg, po; format: ADME, organism-based; design: dose 10 mg/kg, route oral; conditions: in vivo; procedure, shortened: as §8
JAK3/JAK1 (Homo sapiens) = JAK3/JAK1 (Homo sapiens) (UniProt P52333+P23458); test: Inhibition of JAK1/3-induced STAT5 phosphorylation in IL-2-activated human DERL7 cells at 10 uM after 2 hrs by SDS-PAGE analysis; format: cell-based; procedure, shortened: as §7
[20] = Cmax in Balb nu/nu mouse at 10 mg/kg, po; format: ADME, organism-based; design: dose 10 mg/kg, route oral; conditions: in vivo; procedure, shortened: as §8
[21] = Volume of distribution at steady state in Balb nu/nu mouse at 10 mg/kg, iv; format: ADME, organism-based; design: dose 10 mg/kg, route intravenous; conditions: in vivo, read-out: Vdss; procedure, shortened: as §1
Mus musculus [22] = test: Toxicity in human SET2 cells xenografted SCID mouse assessed as reversible body weight loss at 30 mg/kg, po bid for 10 consecutive days measured after 10 days; conditions: in vivo, 240 h
[23] = target: Dual specificity tyrosine-phosphorylation-regulated kinase 1B (Homo sapiens) (UniProt Q9Y463); test: Inhibition of human DYRK1B at 0.1 uM; procedure, shortened: as §2
Chain of Dual specificity tyrosine-phosphorylation-regulated kinase 1B (Homo sapiens) (Q9Y463 whole entry, looked up): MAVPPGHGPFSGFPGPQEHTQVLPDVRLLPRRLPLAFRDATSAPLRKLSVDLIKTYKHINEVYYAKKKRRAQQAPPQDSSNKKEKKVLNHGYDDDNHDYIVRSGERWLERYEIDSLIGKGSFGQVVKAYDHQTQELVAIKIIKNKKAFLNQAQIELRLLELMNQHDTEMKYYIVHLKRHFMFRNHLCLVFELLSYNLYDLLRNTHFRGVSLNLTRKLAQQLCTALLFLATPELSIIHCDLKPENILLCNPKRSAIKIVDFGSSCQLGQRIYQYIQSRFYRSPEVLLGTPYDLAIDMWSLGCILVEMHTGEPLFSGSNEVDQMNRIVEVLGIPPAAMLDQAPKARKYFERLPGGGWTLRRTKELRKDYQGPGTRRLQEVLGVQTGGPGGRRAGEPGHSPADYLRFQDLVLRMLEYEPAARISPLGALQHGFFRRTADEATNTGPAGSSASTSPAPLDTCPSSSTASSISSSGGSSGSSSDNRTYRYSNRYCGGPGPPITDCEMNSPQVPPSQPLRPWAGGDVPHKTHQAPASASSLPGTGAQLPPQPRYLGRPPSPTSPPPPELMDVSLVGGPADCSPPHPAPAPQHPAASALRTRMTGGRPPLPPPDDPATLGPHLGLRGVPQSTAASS

[24] = Oral bioavailability in Balb nu/nu mouse at 10 mg/kg; format: ADME, organism-based; conditions: in vivo; procedure, shortened: as §8
SET-2 [25] = test: Effect on total STAT3 level in human SET2 cells at 0.08 to 10 uM after 2 hrs by SDS-PAGE analysis; format: functional, cell-based; procedure, shortened: as §3
SET-2 [26] = test: Inhibition of STAT3 phosphorylation in human SET2 cells xenografted in SCID mouse assessed as tumor growth inhibition at 30 mg/kg, po as single dose measured at 1 to 3 hrs post treatment; format: functional, organism-based; design: dose 30 mg/kg; procedure, shortened: as §4

Q: For `NC(=O)c1cc(-c2ccnc(N)n2)[nH]c1-c1cc(C(F)(F)F)ccc1Cl`, which IC50 [1] is on record?
A: 1.88 µM

Q: And the IC50 [2]?
A: 0.48 µM

Q: What about the AUC(0-inf) [3] of the same compound?
A: 26.4 µM·h

Q: What about the inhibition [4] of the same compound?
A: 1%

Q: What about the Activity (SET-2 [5]) of the same compound?
A: inactive

Q: What about the inhibition (SET-2 [6]) of the same compound?
A: Active

Q: And the inhibition in vivo at 30 mg/kg [7]?
A: 71%

Q: And the inhibition in vivo at 15 mg/kg [8]?
A: 50%

Q: And the Cmax [9]?
A: 17.6 µM

Q: And the Activity (Mus musculus [10])?
A: 15%

Q: And the Activity (DERL7)?
A: inactive

Q: What about the inhibition (SET-2 [11]) of the same compound?
A: Active

Q: And the AUC(0-inf) [12]?
A: 9.5 µM·h

Q: What about the inhibition [13] of the same compound?
A: 1%

Q: What about the clearance [14] of the same compound?
A: 16.2 mL/min/kg

Q: And the Activity (Mus musculus [15])?
A: 2%

Q: And the inhibition in vivo at 50 mg/kg [16]?
A: 95%

Q: What about the solubility [17] of the same compound?
A: 159 µM (≈ 60.7 µg/mL)

Q: And the IC50 (A2780)?
A: 1.47 µM

Q: What about the inhibition [18] of the same compound?
A: 1%

Q: What about the half-life [19] of the same compound?
A: 2.3 h

Q: And the inhibition (JAK3/JAK1 (Homo sapiens))?
A: Active

Q: What about the Cmax [20] of the same compound?
A: 4.2 µM

Q: And the Vd [21]?
A: 0.9 L/kg

Q: What about the Activity (Mus musculus [22]) of the same compound?
A: 6%

Q: What about the inhibition [23] of the same compound?
A: 1%

Q: What about the bioavailability [24] of the same compound?
A: 31%

Q: And the Activity (SET-2 [25])?
A: inactive

Q: And the inhibition (SET-2 [26])?
A: Active
